Reference: ChEMBL document CHEMBL2169863, “Discovery, structure-activity relationship, and biological evaluation of noninhibitory small molecule chaperones of glucocerebrosidase” (J Med Chem, 2012)
Residue numbers refer to the chain shown, from its start. Activity calls are given as the source filed them. Unless noted, the calls are words filed in the database; no cut-off is given here.

Tests used:
[1] = tested on: T1, Lysosomal acid glucosylceramidase (Homo sapiens), P04062 [N409S]; test: Activation of glucocerebrosidase N370S mutant in Gaucher patient spleen homogenate using resorufin beta-D-glucopyranoside as substrate incubated for 5 mins prior to substrate addition measured after 30 to 45 mins by fluorimetric analysis; type: tissue-based
T1 sequence (whole entry): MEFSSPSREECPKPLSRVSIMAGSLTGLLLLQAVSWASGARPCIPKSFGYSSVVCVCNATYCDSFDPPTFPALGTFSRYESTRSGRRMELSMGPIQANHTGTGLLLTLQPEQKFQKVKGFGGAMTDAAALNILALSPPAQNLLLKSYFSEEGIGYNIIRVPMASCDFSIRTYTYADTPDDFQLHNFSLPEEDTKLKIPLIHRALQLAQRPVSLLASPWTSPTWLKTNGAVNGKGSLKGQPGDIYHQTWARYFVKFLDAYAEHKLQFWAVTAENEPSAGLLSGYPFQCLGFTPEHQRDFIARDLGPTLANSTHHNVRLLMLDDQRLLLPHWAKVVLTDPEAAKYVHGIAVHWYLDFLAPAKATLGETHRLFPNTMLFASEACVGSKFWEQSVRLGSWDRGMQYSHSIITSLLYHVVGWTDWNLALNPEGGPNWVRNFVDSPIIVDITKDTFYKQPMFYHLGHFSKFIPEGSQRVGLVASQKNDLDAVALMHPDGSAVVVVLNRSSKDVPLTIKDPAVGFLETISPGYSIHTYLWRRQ
How it was run: (§1)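 Spleen homogenate (27 μg final) in pH 5 citrate/phosphate buffer with 0.01% Tween-20. Compound was titrated 0.5 nM to 58 μM and preincubated 5 min at room temperature. Resorufin β-D-glucopyranoside was 15 μM final, incubated 30−45 min at 37 °C and stopped with 1 M Tris-HCl pH 8.0. Read-out was fluorescence at Ex 573/Em 610 nm.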

[2] = molecular target: Lysosomal alpha-glucosidase (Homo sapiens) (UniProt P10253); test: Activation of alpha-glucosidase using 4-MU-alpha-glucose as substrate
[3] = tested on: T1, Lysosomal acid glucosylceramidase (Homo sapiens), P04062 [N409S]; test: Activation of glucocerebrosidase N370S mutant using resorufin beta-D-glucopyranoside as substrate incubated for 5 mins prior to substrate addition measured after 30 to 45 mins by fluorimetric analysis
How it was run: (§2)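 Purified recombinant enzyme at 5 nM final: wt in citrate/KH₂PO₄ pH 5.9, N370S at pH 7, with 0.01% Tween-20. Compound was preincubated 5 min at room temperature. Resorufin β-D-glucopyranoside was 15 μM final for 30−45 min at 37 °C, stopped with Tris-HCl pH 8.0. Read-out was fluorescence at Ex 573/Em 610 nm.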

[4] = species: Homo sapiens; test: Ratio of half-maximal activation concentration for glucocerebrosidase N370S (unknwon origin) to half-maximal activation concentration for glucocerebrosidase N370S in Gaucher patient spleen homogenate; type: tissue-based
[5] = molecular target: T2, Lysosomal acid glucosylceramidase (Homo sapiens) (UniProt P04062); test: Ratio of half-maximal activation concentration for wild type glucocerebrosidase to half-maximal activation concentration for wild type glucocerebrosidase in human spleen homogenate; type: tissue-based
T2 sequence (whole entry): T1 sequence (whole entry) with S409N

[6] = molecular target: T2, Lysosomal acid glucosylceramidase (Homo sapiens); test: Activation of wild type glucocerebrosidase in human spleen homogenate using resorufin beta-D-glucopyranoside as substrate incubated for 5 mins prior to substrate addition measured after 30 to 45 mins by fluorimetric analysis; type: tissue-based; how it was run: as §1
[7] = molecular target: T2, Lysosomal acid glucosylceramidase (Homo sapiens); test: Activation of wild type glucocerebrosidase using resorufin beta-D-glucopyranoside as substrate incubated for 5 mins prior to substrate addition measured after 30 to 45 mins by fluorimetric analysis; how it was run: as §2
[8] = Activation of alpha-galactosidase using 4-MU-alpha-galactose as substrate
[9] = tested on: T1, Lysosomal acid glucosylceramidase (Homo sapiens), P04062 [N409S]; test: Activation of Glucocerebrosidase N370S/N370S mutant translocation to lysosome in Gaucher patient dermal fibroblasts incubated for 6 days by LAMP2 colocalization-based laser scanning confocal microscopic analysis relative to vehicle-treated control
How it was run: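 N370S/N370S Gaucher dermal fibroblasts were treated 6 days at 1, 5 or 25 μM, with DMSO vehicle control. Cells were fixed in 3% paraformaldehyde, permeabilized with Triton-X and stained with anti-GCase R386 (Alexa555), anti-LAMP-2 (Alexa488) and DAPI. Confocal imaging used constant laser settings, scoring GCase/LAMP-2 colocalization.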

[10] = tested on: T1, Lysosomal acid glucosylceramidase (Homo sapiens), P04062 [N409S]; test: Activation of glucocerebrosidase N370S mutant in Gaucher patient spleen homogenates using 4-methylumbelliferone-Glc as substrate assessed as half-maximal activation concentration incubated for 5 mins prior to substrate addition measured after 30 to 45 mins by fluorimetric analysis; type: tissue-based
How it was run: (§3)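 Spleen homogenate (27 μg final) in pH 5 citrate/phosphate buffer with KCl, NaCl, MgCl₂ and 0.01% Tween-20. Compound was titrated 0.5 nM to 58 μM and preincubated 5 min at room temperature. Reaction used 1 mM 4MU-Glc for 30−45 min at 37 °C and was stopped with NaOH/glycine pH 10. Read-out was fluorescence at Ex 365/Em 440 nm. AC₅₀ is the average of N = 2.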

[11] = molecular target: T3, Lysosomal acid glucosylceramidase (Homo sapiens, UniProt P04062, N409S); test: Inhibition of glucocerebrosidase N370S mutant in Gaucher patient spleen homogenate using 4-methylumbellifereno-Glc as substrate incubated for 5 mins prior to substrate addition measured after 30 to 45 mins by fluorimetric analysis
[12] = tested on: T1, Lysosomal acid glucosylceramidase (Homo sapiens), P04062 [N409S]; test: Activation of glucocerebrosidase N370S mutant using 4methylumbelliferone-Glc as substrate assessed as half-maximal activation concentration incubated for 5 mins prior to substrate addition measured after 30 to 45 mins by fluorimetric analysis
How it was run: (§4)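 Purified recombinant enzyme at 5 nM final: wt in citrate/KH₂PO₄ pH 5.9, N370S at pH 7, both with 0.01% Tween-20. Compound was titrated 0.5 nM to 58 μM and preincubated 5 min at room temperature. Reaction used 1 mM 4MU-Glc for 30−45 min at 37 °C and was stopped at pH 10. Read-out was fluorescence at Ex 365/Em 440 nm.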

[13] = molecular target: T2, Lysosomal acid glucosylceramidase (Homo sapiens); test: Activation of wild type glucocerebrosidase using 4methylumbelliferone-Glc as substrate assessed as half-maximal activation concentration incubated for 5 mins prior to substrate addition measured after 30 to 45 mins by fluorimetric analysis; how it was run: as §4
[14] = molecular target: T2, Lysosomal acid glucosylceramidase (Homo sapiens); test: Activation of wild type glucocerebrosidase in human spleen homogenate using 4methylumbelliferone-Glc as substrate assessed as half-maximal activation concentration incubated for 5 mins prior to substrate addition measured after 30 to 45 mins by fluorimetric analysis; type: tissue-based; how it was run: as §3
[15] = tested on: T1, Lysosomal acid glucosylceramidase (Homo sapiens), P04062 [N409S]; test: Activation of glucocerebrosidase N370S mutant using 4-methylumbelliferone-beta-Glc as substrate incubated for 5 mins prior to substrate addition measured after 30 to 45 mins by HPLC analysis
How it was run: (§5)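 N370S/N370S patient spleen homogenate at 140 μg/well. Compound was tested at 9 concentrations, 1:2 dilutions from 50 μM. Substrate was 2 mM 4MU-Glc or the C12-BODIPY substrate at 25 μM; other conditions as the plate assay. Stopped reactions were separated on C18 HPLC with fluorescence detection: 4MU at 365/440 nm, C12-BODIPY-Cer at 506/540 nm.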

[16] = tested on: T1, Lysosomal acid glucosylceramidase (Homo sapiens), P04062 [N409S]; test: Activation of glucocerebrosidase N370S mutant using C12-BODIPY-GlcCer as substrate assessed as half-maximal activation concentration incubated for 5 mins prior to substrate addition measured after 30 to 45 mins by HPLC analysis; how it was run: as §5
[17] = tested on: Liver; test: Metabolic stability in CD1 mouse liver microsomes assessed as compound remaining at 1 uM after 60 mins by LC/MS/MS analysis in absence of NADPH; type: ADME, Microsome; settings: 1 h
How it was run: (§6)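 Compound at 1 μM was incubated in duplicate with CD-1 mouse liver microsomes at 37 °C in 100 mM potassium phosphate pH 7.4 with 3 mM MgCl₂, with or without 2 mM NADPH, for 60 min. Reaction was quenched in cold acidified MeCN with internal standard. Parent was quantified by LC−MS/MS as percent of time zero.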

[18] = tested on: Liver; test: Metabolic stability in CD1 mouse liver microsomes assessed as compound remaining at 1 uM after 60 mins by LC/MS/MS analysis in presence of NADPH; type: ADME, Microsome; settings: 1 h; how it was run: as §6
[19] = molecular target: T4, Lysosomal acid glucosylceramidase (Homo sapiens, UniProt P04062); test: Inhibition of wild type glucocerebrosidase using 4-methylumbellifereno-Glc as substrate incubated for 5 mins prior to substrate addition measured after 20 mins by fluorimetric analysis
T4 sequence (P04062 whole entry): T1 sequence (whole entry) with S409N

[20] = molecular target: T3, Lysosomal acid glucosylceramidase; test: Inhibition of glucocerebrosidase N370S mutant using 4-methylumbellifereno-Glc as substrate incubated for 5 mins prior to substrate addition measured after 20 mins by fluorimetric analysis
[21] = molecular target: T3, Lysosomal acid glucosylceramidase; test: Inhibition of glucocerebrosidase N370S mutant in Gaucher patient spleen homogenate using 4-methylumbellifereno-Glc as substrate incubated for 5 mins prior to substrate addition measured after 20 mins by fluorimetric analysis; type: tissue-based
[22] = molecular target: T4, Lysosomal acid glucosylceramidase; test: Inhibition of wild type glucocerebrosidase in human spleen homogenate using 4-methylumbellifereno-Glc as substrate incubated for 5 mins prior to substrate addition measured after 20 mins by fluorimetric analysis; type: tissue-based

Activity [1] | Activity [2] | Activity [3] | Ratio [4] | Ratio [5] | Activity [6] | Activity [7] | Activity [8] | Activity [10] | Structure (SMILES) | further results
 | inactive |  |  |  |  |  | inactive | 1.46 µM | Cc1cc(C)n2ncc(C(=O)Nc3ccc(C(F)(F)F)cc3)c2n1 | Activity [15]: Dose-dependent effect; Activity [16]: inactive; Stability [17]: 100%; Stability [18]: 83%
inactive | inactive | inactive | 3 | 3 | inactive | inactive | inactive | 4.6 µM | O=C(Nc1ccccc1Sc1ccccc1)c1cnn2c(C(F)F)cc(C3CC3)nc12 | Activity [15]: Dose-dependent effect; Activity [16]: inactive

More lines, now with the values behind:

Structure (SMILES) | Activity [1] | Activity [2] | Activity [3] | Ratio [4] | Ratio [5] | Activity [6] | Activity [7] | Activity [8] | Activity [10] | further results
CCC(C)c1ccc(NC(=O)c2cnn3c(C(F)F)cc(C)nc23)cc1 (configuration not stated) | inactive | inactive | inactive | 3 | 3 | inactive | inactive | inactive |  | 
Cc1cc(C)n2ncc(C(=O)NCCCCO)c2n1 |  | inactive |  |  |  |  |  | inactive | inactive | Activity [9]: inactive
CCc1nnc(NC(=O)c2ccc(NS(=O)(=O)c3ccccc3)cc2)s1 |  |  |  |  |  |  |  |  |  | IC50 [11]: Not Active
Cc1cc(C)n2ncc(C(=O)Nc3ccc(Cl)c(Cl)c3)c2n1 | inactive | inactive | inactive | 3 | 3 | inactive | inactive | inactive | 3.66 µM | Activity [12]: 15.9 µM; Activity [13]: 14.1 µM; Activity [14]: 4.47 µM
COc1ccc(Cl)cc1Nc1nc(NCCO)nc(N2CCCC2)n1 |  |  |  |  |  |  |  |  |  | IC50 [11]: Not Active
CCc1ccc(NC(=O)c2cnn3c(C(F)F)cc(C)nc23)cc1 | inactive | inactive | inactive | 3 | 3 | inactive | inactive | inactive | 2.24 µM | 
O=S(=O)(c1ccc2ccccc2c1)N1CCN(c2nc(-c3cccs3)nc3ccccc23)CC1 |  |  |  |  |  |  |  |  |  | IC50 [19]: 8.9 µM; IC50 [20]: Not Active; IC50 [21]: 330 nM; IC50 [22]: 280 nM
S=C(NCCCc1c[nH]cn1)NCCCN(Cc1ccc(Cl)c(Cl)c1)c1ccc(Br)cn1 |  |  |  |  |  |  |  |  |  | IC50 [19]: 0.71 µM; IC50 ([20]; read-out: IC50): 2500 nM; IC50 [22]: 360 nM
Cc1cc(C)n2ncc(C(=O)Nc3ccc(Br)cc3)c2n1 |  | inactive |  |  |  |  |  | inactive | 2.06 µM | Activity [15]: Dose-dependent effect; Activity [16]: inactive; Stability [17]: 86%; Stability [18]: 12%
